Experiments:
[1] = Steady-state plasma pharmacokinetics of HCTZ alone or with henagliflozin; assay type: in vivo, human
[2] = system: healthy Chinese volunteers; assay: Safety and tolerability; assay type: in vivo, human; details: per treatment period
Method in brief: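 12 enrolled healthy Chinese men aged 18–40 y with BMI 19–26 kg/m2. All had normal blood chemistry, haematology, urinalysis, vital signs and hepatitis/HIV serology, and stopped interfering medications 4 weeks before the study. Treatment-emergent adverse events were recorded as events and subjects for each treatment period (multiple-dose monotherapy with each drug, then co-administration). Drug relatedness was assessed.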

[3] = Steady-state plasma pharmacokinetics of henagliflozin alone or with HCTZ; assay type: in vivo, human
[4] = 2.5 mg dose group; cited from earlier work
[5] = system: healthy subjects and patients with T2DM; details: cited from earlier work

| Decrease of Css,max by co-administration ([1]; co-administration with henagliflozin vs HCTZ alone) | Increase of Css,max by co-administration ([3]; co-administration with HCTZ vs henagliflozin alone) | 90% CI of ratio of geometric means (combination: monotherapy) for AUCτ,ss ([3]; henagliflozin, compared with bioequivalence interval) | Compound | 90% CI of ratio of geometric means (combination: monotherapy) for AUCτ,ss ([1]; HCTZ, compared with bioequivalence interval) | All TEAEs, number of subjects ([2]; of 12 subjects) | Diarrhea, number of subjects ([2]; of 12 subjects) | Drug-related TEAEs, number of subjects ([2]; of 12 subjects) | Eczema, number of subjects ([2]; of 12 subjects) | Subjects reporting TEAEs ([2]; of 12 subjects) | Thirst, number of subjects ([2]; of 12 subjects) | Dizziness, number of subjects ([2]; of 12 subjects) | All TEAEs, number of subjects ([2]; of 12 subjects, listed as henagliflozin) | All TEAEs, number of events ([2]; figure in brackets) | Drug-related TEAEs, number of events ([2]; figure in brackets) | Difference in AUC0-24h and Cmax between males and females [4] | Benefit of 20 mg group compared with 5 mg and 10 mg groups (PK/PD) ([5]; 5–20 mg dosing range, healthy subjects and patients with T2DM) | Effect on blood glucose, blood electrolytes, or blood pressure ([5]; healthy people) |
| --- | --- | --- | --- | --- | --- | --- | --- | --- | --- | --- | --- | --- | --- | --- | --- | --- | --- |
| 19.41% | – | – | NS(=O)(=O)c1cc2c(cc1Cl)NCNS2(=O)=O [HCTZ, Hydrochlorothiazide] | within the bioequivalence interval of 0.80–1.25 | 11 | 2(2) | 11 | 0(0) | 91.7% | 10(10) | – | – | – | – | – | – | – |
| – | 24.32% | fell between 0.80 and 1.25 | CCOc1ccc(Cc2cc([C@@]34OC[C@@](CO)(O3)[C@@H](O)[C@H](O)[C@H]4O)ccc2Cl)cc1F [Henagliflozin] | – | 4(4) | 2(2) | – | 1(1) | 33.3% | – | 1(1) | 4 | four | all TEAEs were considered to be related to henagliflozin | no statistical difference | no significant benefit | no effect |

Source: paper PMC11144404 (Drug Design, Development and Therapy, 2024)
